# Only some compounds are listed: those with a hit (about 1.2% of all), similar ones and a draw of the others.
# ARNT-TACC3 inh: disruptors of human ARNT/TACC3 interaction | Q9Y6A5 | AlphaScreen His-ARNT PAS-B/GST-TACC3 binding, luminescence; TACC3 fragment carries E629A point mutation | inhibition, % at 9.99 µM | 390,000 tested, 0.66% active | AID 623870;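 active = mean inhibition of replicates at least 50% and at least half of replicates each reaching 50%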;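 note: 0% = complete ARNT plus TACC3 wells and 100% = ARNT alone without TACC3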
# CAL PDZ FP-1: inhibitors of human CAL PDZ peptide binding. inhibition, % at 24.9 µM. Q9HD26. 300,000 tested, 0.92% active. purified CAL PDZ, TMR-peptide fluorescence polarization, 1 h;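 active = mean inhibition of at least 30% with at least half of replicates also reaching 30%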;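 note: 0% = DMSO neutral control and 100% = excess unlabeled competitor peptide PRC23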
# CAL PDZ FP-2: blocks peptide binding to human CAL PDZ domain | 330,000 tested, 0.02% active | purified CAL PDZ, TMR-peptide fluorescence polarization, 1 h | Q9HD26 | AID 504414 | inhibition, % at 20 µM;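 active = highest replicate inhibition of at least 40%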;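 note: plate controls were DMSO neutral control wells for no effect and unlabeled competitor peptide control wells for full effect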
#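 System: tagged CAL PDZ domain. Schedule: 1 h room-temperature incubation prior to read. Signal: fluorescence polarization (mP). Measure: percent inhibition from loss of millipolarization.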
# The depositor's hits bear a star; / = not tested or not shown.
SMILES,ARNT-TACC3 inh,CAL PDZ FP-1,CAL PDZ FP-2
CCCCn1c(O)c(C=NCCCn2ccnc2)c(=O)[nH]c1=O,-7,0,0
COc1ccc(C#Cc2ccc([C@@H]3[C@H](CO)N4CCCCN(C(=O)Cc5ccccc5)C[C@@H]34)cc2)cc1,-6,/,/
CNC(=S)N1CCn2cccc2C1c1cccnc1 (stereo not given),0,78*,7
CCN(CC)C(=O)c1ccc2c(c1)C1C(Cl)C(Sc3ccccc3[N+](=O)[O-])CC1C(C(=O)O)N2 (stereo not given),35,-4,-3
COC(=O)[C@H]1[C@H](CO)[C@H]2Cn3c(ccc(-c4cncnc4)c3=O)[C@@H]1N2S(=O)(=O)c1ccccc1C,-2,/,/
CC(NC(=O)Cc1cccc2ccccc12)C(=O)N1CCC(=O)CC1 (stereo not given),3,47*,0
CN(C)C1=C(C#N)C(c2ccccc2)=NP(N(C)C)(N(C)C)=N1,-2,-3,-2
CCCCNC(=S)N1CCn2cccc2C1c1cccnc1 (stereo not given),0,1,0
COC(=O)[C@@H]1[C@@H](CO)[C@@H]2Cn3c(ccc(-c4ccccc4)c3=O)[C@H]1N2CCc1ccccc1,-4,/,/
N#Cc1cccc(-c2ccc([C@H]3[C@H](CO)N4CCCCN(C(=O)Cc5ccncc5)C[C@@H]34)cc2)c1,3,/,/
Cc1ccccc1-n1c(O)c(/C=N/c2nccs2)c(=O)[nH]c1=O,-7,-1,0
COC(=O)[C@H]1[C@H](CO)[C@H]2Cn3c(ccc(C4=CCCCC4)c3=O)[C@@H]1N2C(=O)NC(C)C,0,/,/
C=CCN1C(=S)N[C@@H]2c3ccccc3O[C@@]1(C)[C@@H]2C(=O)OCC,1,/,/
Cn1c(=O)c2c(nc(N/N=C/c3c(O)n(-c4ccccc4)c(=S)[nH]c3=O)n2C)n(C)c1=O,58*,0,-1
Cc1c(N=Nc2c(O)n(Cc3ccccc3)c(=O)[nH]c2=O)c(=O)n(-c2ccccc2)n1C,62*,/,-2
CC(C)NC(=O)N1[C@@H]2Cn3c(ccc(-c4cccc(C(=O)N(C)C)c4)c3=O)[C@H]1[C@@H](C(=O)O)[C@@H]2CO,18,/,/
COC(=O)[C@@H]1[C@@H](CO)[C@@H]2Cn3c(cccc3=O)[C@@H]2N1CC1CC1,-5,/,/
COC(=O)[C@@H]1[C@@H](CO)[C@@H]2Cn3c(cccc3=O)[C@H]1N2C(=O)C1CC1,-2,/,/
COc1ccc(-c2cc(=NCCCCCC(=O)O)c3cc(C)ccc3o2)cc1,61*,0,-2
O=C(Cn1ncc2ccccc21)N1CCC2(CC1)OCCO2,9,0,0
Cc1ccc(N=Cc2c(O)n(-c3ccc(C)cc3)c(=O)[nH]c2=O)cc1,10,-2,1
Cc1c(N=Cc2c(O)n(Cc3ccccc3)c(=O)[nH]c2=O)c(=O)n(-c2ccccc2)n1C,/,0,-2
Cc1cc(C)c(-n2c(O)c(/C=N/NC(=O)c3ccncc3)c(=O)[nH]c2=O)c(C)c1,64*,/,0
CC(C)c1ccc(-n2c(O)c(/C=N/NC(=O)c3ccccc3O)c(=O)[nH]c2=S)cc1,85*,5,0
CC(=O)N1CCCSC1=Nc1ccccc1,-18,58*,-1
SMILES,ARNT-TACC3 inh,CAL PDZ FP-1,CAL PDZ FP-2
COc1ccc(-c2cc(=Nc3cccc(C(=O)O)c3)c3cc(C)ccc3o2)cc1,-15,-4,-5
O=c1[nH]c(=S)n(-c2ccccc2)c(O)c1C=NCCN1CCNCC1,1,-3,-1
O=C(N/N=C/c1c(O)n(C2CCCCC2)c(=S)[nH]c1=O)c1ccccc1O,4,-3,-2
O=C(Cc1ccccn1)N1CCCCN2[C@H](CO)[C@@H](c3ccc(Br)cc3)[C@@H]2C1,0,/,/
O=C(Cc1cccnc1)N1CCCCN2[C@H](CO)[C@@H](c3ccc(C#CC4(O)CCCC4)cc3)[C@H]2C1,-6,/,/
O=C(Nc1cccc(Cl)c1)OC1CN2CCC1CC2 (stereo not given),-1,1,-2
O=C(Cc1ccncc1)N1CCCCN2[C@H](CO)[C@H](c3ccc(C#Cc4ccccc4F)cc3)[C@@H]2C1,22,/,/
O=C(Cc1cccnc1)N1CCCCN2[C@H](C1)[C@H](c1ccc(/C=C/c3ccccc3)cc1)[C@@H]2CO,11,/,/
O=C(Cc1cccnc1)N1CCCCN2[C@@H](CO)[C@H](c3ccc(/C=C/c4ccccc4)cc3)[C@@H]2C1,9,/,/
O=C1NC(=S)NC(=O)C1=Cc1cccc2cc3ccccc3cc12,21*,-2,-2
Cc1ccccc1-c1ccc([C@@H]2[C@@H](CO)N3CCCCN(C(=O)Cc4ccccn4)C[C@@H]23)cc1,2,/,/
CCCNC(=O)N1[C@@H]2Cn3c(ccc(-c4ccccc4OC)c3=O)[C@H]1[C@@H](C(=O)O)[C@@H]2CO,-5,/,/
O=C(Cc1ccccc1)N1CCCCN2[C@H](CO)[C@H](c3ccc(-c4ccccc4)cc3)[C@H]2C1,19,/,/
CCCCn1c(O)c(/C=N/NC(=O)c2ccncc2)c(=O)[nH]c1=O,66*,-1,-2
Cc1ccc(-n2c(O)c(C=NCCCn3ccnc3)c(=O)[nH]c2=O)cc1,-3,73*,-1
CN(C)C1=NC(N(C)C)=NP(N(C)C)(N(C)C)=N1,-10,35*,-2
CCn1c(=O)n(CC(=O)N2CCC3(CC2)OCCO3)c(=O)c2ccccc21,2,52*,-1
O=C1CCN(C(=O)CNC(=O)Cc2ccccc2)CC1,1,-3,-1
O=C(Nc1ccc(Cl)cc1)OC1CN2CCC1CC2 (stereo not given),1,48*,-1
COC(=O)[C@@H]1[C@@H](CO)[C@@H]2Cn3c(ccc(-c4ccncc4)c3=O)[C@H]1N2CCc1ccccc1,-5,/,/
C[n+]1c(-c2ccccc2)c2cc(N)ccc2c2ccc(N)cc21,47*,2,12
Nc1ccc2ccc3cccc[n+]3c2c1,-4,-3,1
CCN(CC)C(=O)c1ccc2c(c1)C1C=CCC1C(C(=O)O)N2 (stereo not given),13*,1,2
COc1ccc(C=C2C(=O)NC(=S)NC2=O)cc1,6,-4,0
CCc1ccc(-n2c(O)c(/C=N/NC(=O)c3ccncc3)c(=O)[nH]c2=O)cc1,4,-4,-1
SMILES,ARNT-TACC3 inh,CAL PDZ FP-1,CAL PDZ FP-2
CC(C)c1ccc(-n2c(O)c(/C=N/NC(=O)c3ccncc3)c(=O)[nH]c2=O)cc1,61*,-5,0
COc1ccc(CN2CCN(Cc3ccccc3OC)CC2)cc1,-10,-2,0
CN1[C@@H]2c3cccc(=O)n3C[C@H]1[C@H](CO)[C@H]2C(=O)NCC1CC1,-2,/,/
CCOc1ccccc1N=C1SCCCN1C,-14,/,0
Cc1ccccc1-n1c(O)c(/C=N/NC(=O)c2ccncc2)c(=O)[nH]c1=O,71*,0,1
COc1ccc(-n2c(O)c(C=NCCCn3ccnc3)c(=O)[nH]c2=O)cc1,4,-3,-1
CC=Cc1ccc2n(c1=O)C[C@H]1[C@H](CO)[C@@H](C(=O)O)[C@@H]2N1S(=O)(=O)c1ccccc1C (mixture of isomers),0,/,/
N#Cc1cccc(-c2ccc([C@@H]3[C@H]4CN(C(=O)Cc5cccnc5)CCCCN4[C@H]3CO)cc2)c1,-2,/,/
